{"source": "the RNAGym collection of RNA variant scans (doi:10.1126/science.aae0568)", "parents": {"B1": {"name": "tRNA (parent)", "chain": "GUUCCGUUGGCGUAAUGGUAACGCGUCUCCCUCCUAAGGAGAAGACUGCGGGUUCGAGUCCCGUACGGAACG"}}, "note": "Variants at the floor of the assay were thinned out."}
{"variants_of": "B1", "assay": "yeast fitness relative to wild type (ratio to wild type); higher = fitter; tRNA-Arg(CCU), competitive growth, 37 C, YPD", "in_short": "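For this measurement, the tRNA-Arg(CCU) gene was varied by chemical synthesis at a 3% per-site mutation rate across 69 sites, and each variant was placed at the native genomic locus in Saccharomyces cerevisiae. The pooled strains went through a 24-hour competition in YPD at 37°C in six parallel replicates, with amplicons from start and end populations read by 100-nucleotide paired-end sequencing. Darwinian fitness relative to wild type followed from the change in each genotype's frequency. Genotypes needed ≥ 100 starting reads, and estimates < 0.5 were set to 0.5.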"}
{"variant": "C4G A45C", "yeast fitness": 0.767}
{"variant": "C4A U19G A45G C46U", "yeast fitness": "≤ 0.5"}
{"variant": "C4G A40U A45U U47C", "yeast fitness": "≤ 0.5"}
{"variant": "C4G A14C C22U U47C", "yeast fitness": "≤ 0.5"}
{"variant": "C4G A14G U26C A36G A37C G51C", "yeast fitness": "≤ 0.5"}
{"variant": "C4G A57G", "yeast fitness": 0.728}
{"variant": "C4G A57U", "yeast fitness": 0.757}
{"variant": "C4G C11A A14C", "yeast fitness": "≤ 0.5"}
{"variant": "C4G A20G G39A A45C", "yeast fitness": "≤ 0.5"}
{"variant": "C4G C24G C27A U28C A65U", "yeast fitness": "≤ 0.5"}
{"variant": "C4A U53A G67U", "yeast fitness": "≤ 0.5"}
{"variant": "C4A U13G A40G A45U U47A", "yeast fitness": "≤ 0.5"}
{"variant": "C4G C5G G56A A69C", "yeast fitness": "≤ 0.5"}
{"variant": "C4G C24U C30A G52C", "yeast fitness": "≤ 0.5"}
{"variant": "C4G C5G G10A G18A A42C", "yeast fitness": "≤ 0.5"}
{"variant": "C4A U47A", "yeast fitness": 0.857}
{"variant": "C4A U47G", "yeast fitness": 0.686}
{"variant": "C4G A37C", "yeast fitness": 0.773}
{"variant": "C4G C5U G44C G67U", "yeast fitness": "≤ 0.5"}
{"variant": "C4A U19G U35C", "yeast fitness": "≤ 0.5"}
{"variant": "C4G A21G A36U U59A", "yeast fitness": 0.502}
{"variant": "C4G C24U A69U", "yeast fitness": 0.652}
{"variant": "C4A U35C U64G", "yeast fitness": "≤ 0.5"}
{"variant": "C4G A20U A57U C66U", "yeast fitness": "≤ 0.5"}
{"variant": "C4G C5G C34G", "yeast fitness": "≤ 0.5"}
{"variant": "C4A U19G C31G A45C C46G", "yeast fitness": 0.555}
{"variant": "C4G A40U C66U", "yeast fitness": 0.571}
{"variant": "C4G C11G U26A C60G", "yeast fitness": "≤ 0.5"}
{"variant": "C4A U53C", "yeast fitness": 0.691}
{"variant": "C4G A20U A57U", "yeast fitness": "≤ 0.5"}
{"variant": "C4G C24A G39A A42U U47A C60G", "yeast fitness": "≤ 0.5"}
{"variant": "C4G C22G A45C C55U", "yeast fitness": "≤ 0.5"}
{"variant": "C4A U54C U59A", "yeast fitness": 0.542}
{"variant": "C4G C22A U35A", "yeast fitness": "≤ 0.5"}
{"variant": "C4G C11A U19C G23C", "yeast fitness": 0.524}
{"variant": "C4G A45G C62A", "yeast fitness": 0.554}
{"variant": "C4G C5A C27A", "yeast fitness": 0.641}
{"variant": "C4A U16C G17A A40C A43U U47A C60A", "yeast fitness": "≤ 0.5"}
{"variant": "C4G C11U A42U G58A A69U", "yeast fitness": "≤ 0.5"}
{"variant": "C4G C5G A14U C49G A57U G63A G67A", "yeast fitness": 0.631}
{"variant": "C4G A14G", "yeast fitness": 0.78}
{"variant": "C4G A14C", "yeast fitness": 0.568}
{"variant": "C4G A14U", "yeast fitness": 0.78}
{"variant": "C4A U64G", "yeast fitness": 0.641}
{"variant": "C4A U64C", "yeast fitness": 0.923}
{"variant": "C4G A36C", "yeast fitness": 0.745}
{"variant": "C4G A36U", "yeast fitness": 0.663}
{"variant": "C4G A14G G44C U47A", "yeast fitness": "≤ 0.5"}
{"variant": "C4G A14G C24U U32G A43G C66U", "yeast fitness": "≤ 0.5"}
{"variant": "C4G C5A C24U", "yeast fitness": "≤ 0.5"}
{"variant": "C4G A21G A43C C46A A57C C62G C66U", "yeast fitness": "≤ 0.5"}
{"variant": "C4G C24G C30U C46G", "yeast fitness": "≤ 0.5"}
{"variant": "C4G A42G A45U", "yeast fitness": 0.67}
{"variant": "C4G C11U A36U G52C", "yeast fitness": "≤ 0.5"}
{"variant": "C4G C11G A65C", "yeast fitness": 0.576}
{"variant": "C4G C5A U8C A21C C31A A42G", "yeast fitness": "≤ 0.5"}
{"variant": "C4G C5U U19A C55G U64A", "yeast fitness": "≤ 0.5"}
{"variant": "C4G A20U C31G", "yeast fitness": 0.555}
{"variant": "C4G A21G C24G C34U U53C C55G C62A", "yeast fitness": "≤ 0.5"}
{"variant": "C4G C5U G12C", "yeast fitness": "≤ 0.5"}
{"variant": "C4G C5G A14U C46G A69U", "yeast fitness": "≤ 0.5"}
{"variant": "C4G C5U A42G G67A", "yeast fitness": "≤ 0.5"}
{"variant": "C4G A21G C22U U28A U35C", "yeast fitness": "≤ 0.5"}
{"variant": "C4G C5A C27U G68A", "yeast fitness": "≤ 0.5"}
{"variant": "C4G C11U U47A", "yeast fitness": "≤ 0.5"}
{"variant": "C4A U16A C29G C55U C66U", "yeast fitness": "≤ 0.5"}
{"variant": "C4G A15G C29A C34U C66G", "yeast fitness": "≤ 0.5"}
{"variant": "C4G A40U C62A", "yeast fitness": 0.638}
{"variant": "C4G C22A C66U", "yeast fitness": "≤ 0.5"}
{"variant": "C4G C11A C66G", "yeast fitness": "≤ 0.5"}
{"variant": "C4G A40G A45U", "yeast fitness": "≤ 0.5"}
{"variant": "C4G A15U G56C U59A", "yeast fitness": "≤ 0.5"}
{"variant": "C4G C11A C30G A65G C66U", "yeast fitness": "≤ 0.5"}
{"variant": "C4G A20C", "yeast fitness": 0.8}
{"variant": "C4G A20G", "yeast fitness": 0.966}
{"variant": "C4G A20U", "yeast fitness": 0.659}
{"variant": "C4G C11A C46G", "yeast fitness": 0.693}
{"variant": "C4G C5U U8A G12A G48A A69C", "yeast fitness": "≤ 0.5"}
{"variant": "C4G A20U G41A A57C", "yeast fitness": "≤ 0.5"}
{"variant": "C4G A14U C31U A40G", "yeast fitness": "≤ 0.5"}
{"variant": "C4G C5U C31G A43U", "yeast fitness": "≤ 0.5"}
{"variant": "C4G C5G C29U G50C U59A", "yeast fitness": "≤ 0.5"}
{"variant": "C4G A14U C46U C60U A65C", "yeast fitness": "≤ 0.5"}
{"variant": "C4G A43C A45G", "yeast fitness": 0.629}
